Test results reported in ChEMBL document CHEMBL1131324 (J Med Chem, 1998).

Experiments:
[1] = target: T1, 5-hydroxytryptamine receptor 1B (Homo sapiens, UniProt P28222); assay: Binding affinity for human 5-hydroxytryptamine 1B receptor
[2] = target: 5-hydroxytryptamine receptor 1D (Homo sapiens, UniProt P28221); assay: Binding affinity for human 5-hydroxytryptamine 1D receptor
[3] = target: 5-hydroxytryptamine receptor 2A (Homo sapiens, UniProt P28223); assay: Binding affinity for human 5-hydroxytryptamine 2A receptor
5-hydroxytryptamine receptor 2A, sequence (P28223 whole entry): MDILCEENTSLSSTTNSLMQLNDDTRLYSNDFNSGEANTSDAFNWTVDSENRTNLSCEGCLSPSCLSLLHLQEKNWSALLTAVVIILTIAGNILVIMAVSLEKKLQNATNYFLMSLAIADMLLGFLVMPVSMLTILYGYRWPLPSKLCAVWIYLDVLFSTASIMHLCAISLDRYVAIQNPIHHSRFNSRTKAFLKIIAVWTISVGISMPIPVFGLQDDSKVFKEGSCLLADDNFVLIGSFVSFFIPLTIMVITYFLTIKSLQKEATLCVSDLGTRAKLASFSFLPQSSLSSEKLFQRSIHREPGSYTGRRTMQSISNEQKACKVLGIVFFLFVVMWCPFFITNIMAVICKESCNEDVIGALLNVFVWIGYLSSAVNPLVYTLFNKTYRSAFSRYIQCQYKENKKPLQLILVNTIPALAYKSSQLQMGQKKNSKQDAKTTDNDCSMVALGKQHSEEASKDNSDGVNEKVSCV
Procedure, shortened: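 Human cloned receptor expressed in HEK 293 cells; displacement of [³H]ketanserin in 50 mM Tris-HCl (pH 7.7 at 25 °C). Test compound over a concentration range, 30-45 min at 37 °C; filtration with ice-cold buffer wash, bound label by scintillation counting; pKi reported as mean (SEM, n) or individual values where n = 2.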

[4] = target: T1, 5-hydroxytryptamine receptor 1B; assay: Effect of compound on [35S]GTP-gamma-S, radioligand binding CHO cells expressing human 5-hydroxytryptamine 1B receptor; format: functional, cell-based
[5] = target: Beta-1 adrenergic receptor (Homo sapiens, UniProt P08588); assay: Compound was tested for binding affinity against human cloned Beta-1 adrenergic receptor
Beta-1 adrenergic receptor, sequence (P08588 whole entry): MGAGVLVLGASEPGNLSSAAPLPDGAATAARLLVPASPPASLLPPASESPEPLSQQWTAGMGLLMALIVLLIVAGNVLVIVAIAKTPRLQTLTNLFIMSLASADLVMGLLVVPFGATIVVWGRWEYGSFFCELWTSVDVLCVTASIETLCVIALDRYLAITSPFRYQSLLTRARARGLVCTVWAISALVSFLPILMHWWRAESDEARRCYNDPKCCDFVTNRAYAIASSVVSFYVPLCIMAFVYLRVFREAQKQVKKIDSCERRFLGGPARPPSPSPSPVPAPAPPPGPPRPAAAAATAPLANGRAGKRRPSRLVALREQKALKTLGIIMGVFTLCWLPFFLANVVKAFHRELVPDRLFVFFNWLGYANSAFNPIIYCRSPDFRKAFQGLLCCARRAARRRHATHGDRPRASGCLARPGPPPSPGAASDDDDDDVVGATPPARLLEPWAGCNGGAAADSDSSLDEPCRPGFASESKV
Procedure, shortened: (§1)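 Radioligand competition run to literature procedures, giving pKi. Receptor preparation incubated with radioligand and a range of test concentrations for 30–45 min at 37 °C. Rapid filtration, ice-cold buffer wash, dried filters scintillation-counted. Mean ± SEM, or individual values where n = 2.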

[6] = target: Serotonin 4 (5-HT4) receptor (Sus scrofa, UniProt Q6Q253); assay: Compound was tested for binding affinity against piglet hippocampus 5-hydroxytryptamine 4 receptor; format: tissue-based
Serotonin 4 (5-HT4) receptor, sequence (Q6Q253 whole entry): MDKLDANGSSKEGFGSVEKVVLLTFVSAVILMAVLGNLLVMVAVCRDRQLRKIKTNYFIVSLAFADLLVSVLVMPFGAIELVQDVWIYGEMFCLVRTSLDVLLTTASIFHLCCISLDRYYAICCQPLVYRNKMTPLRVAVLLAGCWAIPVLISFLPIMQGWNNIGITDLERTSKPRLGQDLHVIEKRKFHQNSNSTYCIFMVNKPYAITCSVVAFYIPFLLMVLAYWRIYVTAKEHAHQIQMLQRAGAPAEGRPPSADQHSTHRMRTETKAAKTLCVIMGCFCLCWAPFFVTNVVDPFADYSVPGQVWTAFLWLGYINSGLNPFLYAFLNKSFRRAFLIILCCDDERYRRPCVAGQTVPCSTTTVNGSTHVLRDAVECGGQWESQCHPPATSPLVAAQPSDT
Procedure, shortened: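 pKi from displacement of [125I]SB-207710 in piglet hippocampus. Radioligand and a range of test concentrations incubated 30–45 min at 37 °C, then rapidly filtered, washed with ice-cold buffer and counted by scintillation.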

[7] = target: Alpha-2A adrenergic receptor (Homo sapiens, UniProt P08913); assay: Compound was tested for binding affinity against human cloned Alpha-2A adrenergic receptor; procedure, shortened: as §1
[8] = target: T2, Serotonin 1 receptors; 5-HT1B & 5-HT1D (Homo sapiens) (UniProt P28222+P28221); details: Cavia porcellus
Cavia porcellus [9] = species: Cavia porcellus; assay: Mean maximum temperature drop on SK & F 99101H (-2.23(0.13)) -induced Hypothermia at 8 hr postdose treatment(** p< 0.01 vs SK & F 99101H controls).; format: functional
Procedure, shortened: (§2)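 Male Dunkin-Hartley guinea pigs, n = 6/group. Compound given 5.0 mg/kg po, then SK&F 99101H 30 mg/kg ip at 2, 4, 8 or 24 h postdose; 8 and 24 h data come from a second independent experiment. Rectal temperature measured by probe 4–5 cm deep. Mean maximum temperature drop, also expressed as % of SK&F 99101H controls.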

Cavia porcellus [10] = species: Cavia porcellus; assay: (§3) Compound was tested for % of SK & F 99101H controls on induced Hypothermia at 4 h postdose treatment.; format: functional; procedure, shortened: as §2
Cavia porcellus [11] = species: Cavia porcellus; assay: Effect on SK & F 99101H (-2.60(1.37) -induced Hypothermia at 24 hr postdose treatment in guinea pig(** p< 0.01 vs SK & F 99101H controls).; format: functional; procedure, shortened: as §2
Cavia porcellus [12] = species: Cavia porcellus; assay: Compound was tested for % of SK & F 99101H controls on induced Hypothermia at 8 hr postdose treatment.; format: functional; procedure, shortened: as §2
[13] = target: T2, Serotonin 1 receptors; 5-HT1B & 5-HT1D (Homo sapiens); details: Cavia porcellus; 0.3 mg/kg
[14] = target: Alpha-1B adrenergic receptor (Rattus norvegicus, UniProt P15823); assay: Compound was tested for binding affinity against Alpha-1B adrenergic receptor (rat liver, [3H] prazosin); procedure, shortened: as §1
Alpha-1B adrenergic receptor, sequence (P15823 whole entry): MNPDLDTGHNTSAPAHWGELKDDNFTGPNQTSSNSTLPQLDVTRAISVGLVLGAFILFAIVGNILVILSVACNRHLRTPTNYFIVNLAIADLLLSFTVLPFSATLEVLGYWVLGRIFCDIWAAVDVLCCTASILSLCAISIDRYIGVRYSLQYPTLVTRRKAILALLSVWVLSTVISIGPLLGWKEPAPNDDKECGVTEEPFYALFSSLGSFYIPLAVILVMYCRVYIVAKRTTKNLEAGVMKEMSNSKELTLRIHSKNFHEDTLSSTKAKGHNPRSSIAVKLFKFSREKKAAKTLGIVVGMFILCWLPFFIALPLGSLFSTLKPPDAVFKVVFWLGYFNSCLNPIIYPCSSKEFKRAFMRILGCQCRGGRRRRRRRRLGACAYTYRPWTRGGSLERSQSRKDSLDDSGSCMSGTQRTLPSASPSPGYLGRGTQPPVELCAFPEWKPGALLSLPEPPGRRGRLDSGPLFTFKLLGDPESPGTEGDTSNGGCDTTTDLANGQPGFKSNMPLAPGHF

[15] = target: Muscarinic acetylcholine receptor M2 (Homo sapiens, UniProt P08172); assay: Compound was tested for binding affinity against human cloned Muscarinic acetylcholine receptor M2; procedure, shortened: as §1
[16] = target: Alpha-1A adrenergic receptor (Rattus norvegicus, UniProt P43140); assay: Compound was tested for binding affinity against Alpha-1A adrenergic receptor (rat submaxillary gland); procedure, shortened: as §1
Alpha-1A adrenergic receptor, sequence (P43140 whole entry): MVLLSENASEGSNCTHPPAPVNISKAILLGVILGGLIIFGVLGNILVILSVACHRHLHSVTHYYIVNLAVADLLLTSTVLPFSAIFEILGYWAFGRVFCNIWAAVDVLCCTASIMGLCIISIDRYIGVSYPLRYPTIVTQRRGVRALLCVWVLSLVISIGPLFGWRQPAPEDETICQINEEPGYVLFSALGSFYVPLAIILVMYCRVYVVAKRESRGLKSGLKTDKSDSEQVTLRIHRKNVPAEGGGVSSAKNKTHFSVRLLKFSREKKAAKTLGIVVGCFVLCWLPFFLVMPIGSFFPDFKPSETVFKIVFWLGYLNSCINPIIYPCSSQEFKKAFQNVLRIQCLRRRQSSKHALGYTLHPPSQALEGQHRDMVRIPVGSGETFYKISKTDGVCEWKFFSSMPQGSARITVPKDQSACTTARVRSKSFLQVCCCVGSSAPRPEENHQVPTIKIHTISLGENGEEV

Cavia porcellus [17] = species: Cavia porcellus; assay: Mean maximum temperature drop on SK & F 99101H (-1.72(0.09)) -induced Hypothermia at 2 hr postdose treatment(**p< 0.01 vs SK & F 99101H controls).; format: functional; procedure, shortened: as §2
[18] = target: 5-hydroxytryptamine receptor 2C (Homo sapiens, UniProt P28335); assay: Compound was tested for binding affinity against human 5-hydroxytryptamine 2C receptor
5-hydroxytryptamine receptor 2C, sequence (P28335 whole entry): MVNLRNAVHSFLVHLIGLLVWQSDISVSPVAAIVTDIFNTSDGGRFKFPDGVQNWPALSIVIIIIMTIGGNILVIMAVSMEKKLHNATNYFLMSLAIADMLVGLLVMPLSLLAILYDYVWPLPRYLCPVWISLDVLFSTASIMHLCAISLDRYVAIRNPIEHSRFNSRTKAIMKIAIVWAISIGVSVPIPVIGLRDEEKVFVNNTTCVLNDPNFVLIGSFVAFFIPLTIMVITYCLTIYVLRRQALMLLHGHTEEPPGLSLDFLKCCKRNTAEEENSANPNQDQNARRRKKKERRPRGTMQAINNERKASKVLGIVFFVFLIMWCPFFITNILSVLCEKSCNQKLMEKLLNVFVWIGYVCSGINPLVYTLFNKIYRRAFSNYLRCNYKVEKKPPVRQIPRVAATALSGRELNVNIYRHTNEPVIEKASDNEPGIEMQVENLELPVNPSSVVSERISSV
Procedure, shortened: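 Competition binding against human cloned 5-HT2C receptor expressed in HEK 293 cells. [3H]mesulergine was the radioligand. Incubation in 50 mM Tris-HCl (pH 7.7 at 25 °C) with a range of test concentrations for 30–45 min at 37 °C. Samples were rapidly filtered, washed with ice-cold buffer, and counted by scintillation. pKi is given as mean (SEM, n) or as individual values where n = 2.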

[19] = target: T2, Serotonin 1 receptors; 5-HT1B & 5-HT1D (Homo sapiens); details: Cavia porcellus; 10.0 mg/kg
Cavia porcellus [20] = species: Cavia porcellus; assay: Compound was tested for % of SK & F 99101H controls on induced Hypothermia at 24 hr postdose treatment.; format: functional; procedure, shortened: as §2
D(3) dopamine receptor = D(3) dopamine receptor (Homo sapiens, UniProt P35462); assay: Compound was tested for binding affinity against human cloned Dopamine receptor D3
Procedure, shortened: (§4)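 Human D2 or D3 receptors expressed in CHO cells, displacement of [3H]spiperone, giving pKi. Incubated 30–45 min at 37 °C with a range of test concentrations. Filtered, washed with ice-cold buffer, bound label counted by scintillation.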

D(2) dopamine receptor = D(2) dopamine receptor (Homo sapiens, UniProt P14416); assay: Compound was tested for binding affinity against human cloned Dopamine receptor D2; procedure, shortened: as §4
D(2) dopamine receptor, sequence (P14416 whole entry): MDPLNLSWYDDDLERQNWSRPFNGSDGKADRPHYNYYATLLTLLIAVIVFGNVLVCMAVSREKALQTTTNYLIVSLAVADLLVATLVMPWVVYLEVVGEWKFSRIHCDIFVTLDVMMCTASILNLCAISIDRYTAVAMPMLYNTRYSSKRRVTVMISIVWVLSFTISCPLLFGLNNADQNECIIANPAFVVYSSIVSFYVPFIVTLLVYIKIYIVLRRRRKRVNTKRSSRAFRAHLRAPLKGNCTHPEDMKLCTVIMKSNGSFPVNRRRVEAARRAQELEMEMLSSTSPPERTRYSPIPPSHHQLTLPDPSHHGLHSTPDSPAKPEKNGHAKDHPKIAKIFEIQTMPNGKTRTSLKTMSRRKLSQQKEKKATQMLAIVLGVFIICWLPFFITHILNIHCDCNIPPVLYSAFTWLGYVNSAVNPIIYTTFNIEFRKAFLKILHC

Cavia porcellus [21] = assay: Body temperature drop at 4.6 mg/kg po dosage in Guinea pig.; format: functional
[22] = target: T2, Serotonin 1 receptors; 5-HT1B & 5-HT1D (Homo sapiens); details: Cavia porcellus; remark: listed apart in the source
[23] = target: T2, Serotonin 1 receptors; 5-HT1B & 5-HT1D (Homo sapiens); details: Cavia porcellus; remark: listed apart in the source
Cavia porcellus [24] = species: Cavia porcellus; assay: Body temperature drop at SK & F 99101H positive control dose (* p< 0.01 vs vehicle/vehicle controls) in Guinea pig.; format: functional
Cavia porcellus [25] = species: Cavia porcellus; assay: Compound was tested for % of SK & F 99101H controls on induced Hypothermia at 2 hr postdose.; format: functional; procedure, shortened: as §2
[26] = target: Beta-2 adrenergic receptor (Homo sapiens, UniProt P07550); assay: Compound was tested for binding affinity against human cloned Beta-2 adrenergic receptor; procedure, shortened: as §1
Histamine H1 receptor = Histamine H1 receptor (Cavia porcellus, UniProt P31389); assay: Compound was tested for binding affinity against Histamine H1 receptor.; procedure, shortened: as §1
Cavia porcellus [27] = assay: Body temperature drop at 10 mg/kg po dosage in Guinea pig.; format: functional
Histamine H2 receptor = Histamine H2 receptor (Cavia porcellus, UniProt P47747); assay: Compound was tested for binding affinity towards Histamine H2 receptor; procedure, shortened: as §1
Cavia porcellus [28] = species: Cavia porcellus; assay: as §3; format: functional; procedure, shortened: as §2; remark: listed apart in the source
[29] = target: Alpha-2B adrenergic receptor (Mus musculus, UniProt P30545); assay: Compound was tested for binding affinity against Alpha-2B adrenergic receptor (NG 108-15 cells) using [3H]RX-821002) as radioligand; format: cell-based; procedure, shortened: as §1
Alpha-2B adrenergic receptor, sequence (P30545 whole entry): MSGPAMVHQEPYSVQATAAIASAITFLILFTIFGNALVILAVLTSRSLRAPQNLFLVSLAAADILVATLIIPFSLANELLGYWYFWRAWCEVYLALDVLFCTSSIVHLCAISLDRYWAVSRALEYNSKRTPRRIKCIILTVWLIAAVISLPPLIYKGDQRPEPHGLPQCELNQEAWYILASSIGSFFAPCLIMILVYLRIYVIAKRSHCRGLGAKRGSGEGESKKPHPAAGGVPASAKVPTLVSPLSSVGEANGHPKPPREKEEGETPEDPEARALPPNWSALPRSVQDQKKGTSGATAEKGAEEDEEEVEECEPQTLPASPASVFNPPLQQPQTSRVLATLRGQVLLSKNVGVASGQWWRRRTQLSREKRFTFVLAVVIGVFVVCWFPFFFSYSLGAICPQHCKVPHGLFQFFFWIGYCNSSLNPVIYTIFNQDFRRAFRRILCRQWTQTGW

[30] = target: T2, Serotonin 1 receptors; 5-HT1B & 5-HT1D (Homo sapiens); details: Cavia porcellus; 3.0 mg/kg
Cavia porcellus [31] = assay: Body temperature drop at 22 mg/kg po dosage in Guinea pig; format: functional
Cavia porcellus [32] = species: Cavia porcellus; assay: Mean maximum temperature drop on SK & F 99101H (-1.22(0.27)) -induced Hypothermia at 8 hr postdose treatment(* p< 0.05 vs SK & F 99101H controls).; format: functional; procedure, shortened: as §2
[33] = target: 5-hydroxytryptamine receptor 1E (Homo sapiens, UniProt P28566); assay: Compound was tested for binding affinity against human 5-hydroxytryptamine 1E receptor
Procedure, shortened: (§5)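 Competition binding giving pKi. Human cloned 5-HT1A in HEK 293 cells vs [3H]-8-OH-DPAT; human 5-HT1E and 5-HT1F in CHO cells vs [3H]-5-HT. Radioligand with a concentration range of test compound, 30–45 min at 37 °C. Rapid filtration, ice-cold buffer wash, scintillation counting. Mean ± SEM, or individual values where n = 2.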

Cavia porcellus [34] = assay: Body temperature drop at 2.2 mg/kg po dosage in Guinea pig.; format: functional
[35] = target: T2, Serotonin 1 receptors; 5-HT1B & 5-HT1D (Homo sapiens); details: Cavia porcellus; 1.0 mg/kg
[36] = target: T2, Serotonin 1 receptors; 5-HT1B & 5-HT1D (Homo sapiens); details: Cavia porcellus; remark: listed apart in the source
[37] = target: T2, Serotonin 1 receptors; 5-HT1B & 5-HT1D (Homo sapiens); details: Cavia porcellus; remark: listed apart in the source
Cavia porcellus [38] = species: Cavia porcellus; assay: Mean maximum temperature drop on SK & F 99101H (-1.73(0.17)) -induced Hypothermia at 4 hr postdose treatment(** p< 0.01 vs SK & F 99101H controls).; format: functional; procedure, shortened: as §2
[39] = target: Muscarinic acetylcholine receptor M1 (Homo sapiens, UniProt P11229); assay: Compound was tested for binding affinity against human cloned Muscarinic acetylcholine receptor M1; procedure, shortened: as §1
[40] = target: 5-hydroxytryptamine receptor 1F (Homo sapiens, UniProt P30939); assay: Compound was tested for binding affinity against human 5-hydroxytryptamine 1F receptor; procedure, shortened: as §5
[41] = target: T2, Serotonin 1 receptors; 5-HT1B & 5-HT1D (Homo sapiens); details: Cavia porcellus; remark: listed apart in the source
[42] = target: 5-hydroxytryptamine receptor 1A (Homo sapiens, UniProt P08908); assay: Compound was tested for binding affinity against human 5-hydroxytryptamine 1A receptor; procedure, shortened: as §5
5-hydroxytryptamine receptor 1A, sequence (P08908 whole entry): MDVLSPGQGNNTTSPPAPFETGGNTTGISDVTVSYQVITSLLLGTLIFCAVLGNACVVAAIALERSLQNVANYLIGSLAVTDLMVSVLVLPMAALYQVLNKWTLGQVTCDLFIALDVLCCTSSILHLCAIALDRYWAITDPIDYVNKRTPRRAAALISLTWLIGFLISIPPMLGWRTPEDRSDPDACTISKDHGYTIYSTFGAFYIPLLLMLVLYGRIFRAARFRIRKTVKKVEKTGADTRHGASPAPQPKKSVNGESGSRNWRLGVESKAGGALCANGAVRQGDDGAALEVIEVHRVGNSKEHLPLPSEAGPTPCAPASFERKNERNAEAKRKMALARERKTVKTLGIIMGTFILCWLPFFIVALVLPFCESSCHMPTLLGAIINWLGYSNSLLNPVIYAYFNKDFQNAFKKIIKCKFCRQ

T1 sequence (P28222 whole entry): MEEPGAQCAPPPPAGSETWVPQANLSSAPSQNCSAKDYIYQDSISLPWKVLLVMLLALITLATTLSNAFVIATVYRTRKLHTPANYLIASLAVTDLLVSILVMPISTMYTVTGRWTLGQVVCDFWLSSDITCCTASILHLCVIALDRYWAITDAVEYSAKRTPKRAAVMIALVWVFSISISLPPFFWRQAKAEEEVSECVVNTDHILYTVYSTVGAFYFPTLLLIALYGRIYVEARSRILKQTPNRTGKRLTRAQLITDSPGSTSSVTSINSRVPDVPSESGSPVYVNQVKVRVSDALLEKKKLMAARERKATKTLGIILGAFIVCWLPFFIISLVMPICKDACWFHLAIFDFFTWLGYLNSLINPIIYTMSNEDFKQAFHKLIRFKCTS
5-hydroxytryptamine receptor 1D, sequence (P28221 whole entry): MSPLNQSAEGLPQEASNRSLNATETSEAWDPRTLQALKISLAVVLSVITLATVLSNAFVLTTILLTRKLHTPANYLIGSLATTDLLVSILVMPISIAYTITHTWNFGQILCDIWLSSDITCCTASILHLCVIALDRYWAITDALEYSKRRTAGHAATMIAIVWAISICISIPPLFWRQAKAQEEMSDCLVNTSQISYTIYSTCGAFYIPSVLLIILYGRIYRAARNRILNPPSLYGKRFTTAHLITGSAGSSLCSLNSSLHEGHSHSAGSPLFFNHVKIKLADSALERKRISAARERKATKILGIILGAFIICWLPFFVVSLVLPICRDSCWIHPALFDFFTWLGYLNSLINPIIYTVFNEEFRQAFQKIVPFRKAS

Cc1nc(-c2ccc(-c3ccc(C(=O)Nc4cc5c(c(OCCN(C)C)c4)OCC5)cc3)c(C)c2)no1
Ki [1]: 1.58 nM | Ki [2]: 25.1 nM | Ki [3]: 50.1 nM | [35S]GTPγS binding stimulation [4]: 207%

COc1ccc(NC(=O)c2ccc(Br)c(C)c2)cc1N1CCN(C)CC1
Ki [1]: 6.31 nM | Ki [2]: 12.6 nM | Ki [3]: 200 nM

Cc1nc(-c2ccc(-c3ccc(C(=O)N4CCc5cc6c(cc54)C4(CCN(C)CC4)CO6)cc3)c(C)c2)no1 [SB-224289]
Ki [5]: > 1000 nM | Ki [6]: > 1000 nM | Ki [7]: > 1000 nM | Body temperature drop [8]: -1.92 °C | Body temp drop (Cavia porcellus [9]): -1.1 °C | Control (Cavia porcellus [10]): 43% | Body temp drop (Cavia porcellus [11]): -1.31 °C | Control (Cavia porcellus [12]): 48% | Control [13]: 93% | Ki [14]: > 1000 nM | Ki [15]: > 1000 nM | Ki [16]: > 1000 nM | Body temp drop (Cavia porcellus [17]): -0.38 °C | Ki [18]: 631 nM | Control [19]: 35% | Control (Cavia porcellus [20]): 50% | Ki (D(3) dopamine receptor): > 1000 nM | Ki (D(2) dopamine receptor): > 1000 nM | Body temperature drop (Cavia porcellus [21]): -0.05 °C | Degrees Centigrade [22]: -1 °C | Degrees Centigrade [23]: -1.77 °C | Mean maximumtemp drop (Cavia porcellus [24]): -2 °C | Control (Cavia porcellus [25]): 22% | Ki [26]: > 1000 nM | Ki (Histamine H1 receptor): > 1000 nM | Body temperature drop (Cavia porcellus [27]): -0.03 °C | Ki (Histamine H2 receptor): > 1000 nM | Control (Cavia porcellus [28]): 15% | Ki [29]: > 1000 nM | Control [30]: 52% | Body temperature drop (Cavia porcellus [31]): -0.03 °C | Body temp drop (Cavia porcellus [32]): -0.53 °C | Ki [3]: 1580 nM | Ki [33]: > 10000 nM | Body temperature drop (Cavia porcellus [34]): -0.23 °C | Control [35]: 85% | Body temperature drop [36]: -0.12 °C | Degrees Centigrade [37]: -1.63 °C | Body temp drop (Cavia porcellus [38]): -0.27 °C | Simulation [4]: -62% | Ki [39]: > 1000 nM | Ki [40]: > 10000 nM | Body temp drop [41]: -0.67 °C | Ki [42]: > 3160 nM

Cc1cc(C(=O)Nc2cccc(N3CCN(C)CC3)c2)ccc1Br
Ki [1]: 126 nM | Ki [2]: 200 nM | Ki [3]: 316 nM

COc1ccc(NC(=O)c2ccc(-c3ccc(-c4noc(C)n4)cc3C)cc2)cc1OCCN(C)C
Ki [2]: 31.6 nM | [35S]GTPγS binding stimulation [4]: 139%

Cc1nc(-c2ccc(-c3ccc(C(=O)Nc4ccc5c(c4)N(CCN(C)C)CCO5)cc3)c(C)c2)no1
Ki [1]: 2.51 nM | Ki [2]: 20 nM | Ki [3]: 3.98 nM | [35S]GTPγS binding stimulation [4]: 91%

Cc1nc(-c2ccc(-c3ccc(C(=O)Nc4ccc5c(c4)C4(CCN(C)CC4)CO5)cc3)c(C)c2)no1
Ki [1]: 31.6 nM | Ki [2]: 2000 nM | Ki [3]: 1000 nM | [35S]GTPγS binding stimulation [4]: -64%

COc1ccc(NC(=O)c2ccc(-c3ccc(-c4noc(C)n4)cc3C)cc2)cc1NCCN(C)C
Ki [1]: 2.51 nM | Ki [2]: 39.8 nM | Ki [3]: 5.01 nM | [35S]GTPγS binding stimulation [4]: 108%

COc1cc2c(cc1OCCN(C)C)N(C(=O)c1ccc(-c3ccc(-c4noc(C)n4)cc3C)cc1)CC2
Ki [1]: 0.501 nM | Ki [2]: 5.01 nM | Ki [3]: 316 nM

COc1ccc(NC(=O)c2ccc(-c3ccc(-c4noc(C)n4)cc3C)cc2)cc1CCCN(C)C
Ki [1]: 3.16 nM | Ki [2]: 100 nM | Ki [3]: 6.31 nM | [35S]GTPγS binding stimulation [4]: -44%

Cc1cc(C(=O)Nc2ccc(C)c(N3CCN(C)CC3)c2)ccc1Br
Ki [1]: 12.6 nM | Ki [2]: 39.8 nM | Ki [3]: 126 nM
